# Experimental data reported in PMC10329767 (Biochemistry, 2023).
# “And” between values parts separate entries of the source, which are not always exact repeats. Equal values may be shown once.
# Legend:
# [1] = 19F NMR pH titration of the free amino acid in solution; assay type: physicochemical; conditions: 19F NMR chemical shift vs pD
# How it was run: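 Free fluorinated Tyr amino acid (5 mg) dissolved in 30 mM deuterated PIPES buffer; pD adjusted with DCl or NaOD across pD 3.6–12.5. 19F spectra recorded on a 400 MHz spectrometer. The 19F chemical shift was plotted against pD and fitted to obtain pKa values.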
# 2,3,5-F3Y158 InhA [2] = assay type: biochemical, Mycobacterium tuberculosis; conditions: 2,3,5-F3Y158 InhA vs wild-type
# wild-type InhA [3] = biological target: T1, wild-type InhA (Mycobacterium tuberculosis, UniProt P9WGR1); experiment: Direct binding fluorescence titration of NADH
# 3-FY158 InhA [4] = experiment: Direct binding fluorescence titration of NADH; parameters: species or system Mycobacterium tuberculosis; conditions: 25 °C, pH 6.8
# 3,5-F2Y158 InhA [5] = biological target: 3,5-F2Y158 InhA; parameters: species or system Mycobacterium tuberculosis; conditions: NADH binding, 25 °C, pH 6.8
# 2,3,5-F3Y158 InhA [6] = biological target: 2,3,5-F3Y158 InhA; parameters: species or system Mycobacterium tuberculosis; conditions: NADH binding, 25 °C, pH 6.8
# 3,5-F2Y158 InhA [7] = assay type: biochemical, Mycobacterium tuberculosis; conditions: read-out: Kiapp; PT166, rapid reversible, global fit to equations 6 and 7
# 2,3,5-F3Y158 InhA [8] = assay type: biochemical, Mycobacterium tuberculosis
# wild-type InhA [9] = biological target: T1, wild-type InhA; conditions: read-out: Kiapp; PT166, rapid reversible, global fit to equations 6 and 7
# 3-FY158 InhA [10] = conditions: read-out: Kiapp; PT166, rapid reversible, global fit to equations 6 and 7
# Y158F mutant = conditions: cited from earlier work
compound,measurement,setting,value
"N[C@@H](Cc1cc(F)c(O)c(F)c1F)C(=O)O [2,3,5-F3Y, 2,3,5-trifluoroTyr]",pKa of the hydroxyl group,[1],6.5
"CCCCCCCCC/C=C/C(=O)SCCNC(=O)CCNC(=O)[C@H](O)C(C)(C)COP(=O)(O)OP(=O)(O)OC[C@H]1O[C@@H](n2cnc3c(N)ncnc32)[C@H](O)[C@@H]1OP(=O)(O)O [DDCOA, trans-2-dodecenoyl-CoA]",fold higher KMapp for dd-CoA than wild-type InhA,"2,3,5-F3Y158 InhA [2]",~ 5 fold
NC(=O)C1=CN([C@@H]2O[C@H](COP(=O)(O)OP(=O)(O)OC[C@H]3O[C@@H](n4cnc5c(N)ncnc54)[C@H](O)[C@@H]3O)[C@@H](O)[C@H]2O)C=CC1 [NADH],Kd,"wild-type InhA [3]; 25 °C, pH 6.8, C-terminal His-tag InhA",8.2 ± 0.3 µM
same,N (Hill coefficient),wild-type InhA [3]; fit to Equation 1,3.1 ± 0.3
same,Kd,3-FY158 InhA [4],7.1 ± 0.6 µM
same,Kd,"3,5-F2Y158 InhA [5]",8.1 ± 0.5 µM
same,Kd,"2,3,5-F3Y158 InhA [6]",8.7 ± 0.2 µM
CCCCCCc1cc(=O)c(Oc2ccccc2C)cn1C [PT166],Ki,"3,5-F2Y158 InhA [7]",0.048 ± 0.001 µM
same,fold change (decrease in affinity) in Kiapp compared to wild-type,"2,3,5-F3Y158 InhA [8]; PT166, 2,3,5-F3Y158 InhA vs wild-type",~ 7 fold and 7 fold
same,Ki,"2,3,5-F3Y158 InhA [8]; read-out: Kiapp, PT166, rapid reversible, global fit to equations 6 and 7",0.213 ± 0.002 µM
same,Ki,wild-type InhA [9],0.031 ± 0.001 µM
same,Ki,3-FY158 InhA [10],0.033 ± 0.001 µM
Oc1cc(Cl)ccc1Oc1ccc(Cl)cc1Cl [triclosan],fold lower affinity for Y158F mutant compared to wild-type InhA,Y158F mutant,~ 100 fold
